From article PMC3741069 (Biochemistry, 2013) come the findings set out here.

Common to all, as to assay: spectral perturbation titration
Holding throughout (type): binding

In experiment [1] the target is T1, nitrate reductase (NarB) (Synechococcus elongatus, UniProt P39458, R84Q).
T1 sequence (P39458 15-729 R84Q): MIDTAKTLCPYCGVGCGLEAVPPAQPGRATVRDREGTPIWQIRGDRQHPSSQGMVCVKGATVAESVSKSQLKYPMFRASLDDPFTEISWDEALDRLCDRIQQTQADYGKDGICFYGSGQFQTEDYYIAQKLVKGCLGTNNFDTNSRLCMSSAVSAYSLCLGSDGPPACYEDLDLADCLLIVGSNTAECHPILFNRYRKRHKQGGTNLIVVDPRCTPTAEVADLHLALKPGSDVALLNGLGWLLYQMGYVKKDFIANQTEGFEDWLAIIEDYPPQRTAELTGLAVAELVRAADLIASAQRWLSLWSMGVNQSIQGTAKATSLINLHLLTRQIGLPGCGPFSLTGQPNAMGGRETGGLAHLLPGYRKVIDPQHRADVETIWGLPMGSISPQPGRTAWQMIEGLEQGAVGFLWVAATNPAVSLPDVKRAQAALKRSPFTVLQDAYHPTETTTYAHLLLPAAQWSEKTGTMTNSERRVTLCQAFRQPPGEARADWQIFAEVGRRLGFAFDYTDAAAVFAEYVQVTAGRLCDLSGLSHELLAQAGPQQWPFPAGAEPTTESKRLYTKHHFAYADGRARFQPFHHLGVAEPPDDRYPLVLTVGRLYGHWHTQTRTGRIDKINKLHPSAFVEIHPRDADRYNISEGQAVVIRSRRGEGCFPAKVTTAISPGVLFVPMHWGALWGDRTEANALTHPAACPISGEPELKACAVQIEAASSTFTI
A digest of the protocol:
(§1)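 Single-residue NarB variants were made by site-directed mutagenesis and expressed and purified as for wild type (His6, Co affinity, DEAE, gel filtration). Complex formation with ferredoxin or nitrate was followed by difference absorbance at variant-specific wavelength pairs chosen for signal:noise. The change at saturating nitrate was taken as 100% complex. Kd came from fitting perturbation magnitude against ligand concentration to a single binding isotherm.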

Experiment [2] addresses T2, nitrate reductase (NarB) (Synechococcus elongatus, UniProt P39458, K72R).
T2 sequence (P39458 15-729 K72R): T1 sequence (P39458 15-729 R84Q) with K58R, Q70R
A digest of the protocol: as §1

Experiment [3] has as its target T3, nitrate reductase (NarB) (Synechococcus elongatus, UniProt P39458, R160Q).
T3 sequence (P39458 15-729 R160Q): T1 sequence (P39458 15-729 R84Q) with Q70R, R146Q
A digest of the protocol:
as §1

In general, Kd refers to the constant that tells how readily two partners part at equilibrium. A low value points to a tighter complex.

Residue numbers refer to the chain shown, from its start.

Turning to `O=[N+]([O-])O` [nitrate], the Kd at nitrate reductase (NarB) [1] stood at 5.5 ± 2.2 µM; at nitrate reductase (NarB) [2], 15.5 ± 5 µM; at nitrate reductase (NarB) [3], 1.5 ± 0.4 µM.
